This is an account of results in paper PMC12415690 (RSC Advances, 2025).

In brackets after ≈: the same amount, converted by molar mass. Read-outs that look alike come from different tables or passages of the source.

The test system of data set [1] is Mycobacterium tuberculosis. The conditions noted are these: cited from earlier work.
In another data set the test system is E. coli (ATCC 25922). Description: Antibacterial zone of inhibition. It counts as cell-based. The conditions noted are these: Escherichia coli, ATCC25922, read-out: Zone of inhibition in mm, E. coli (ATCC 25922). Summed up:
(§1)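 Sterilised nutrient agar, […], was seeded with 18–24 h bacterial subcultures, mixed and poured into Petri dishes. Once the agar set, 6 mm wells were cut with a sterile cork borer and filled with test compound dissolved in DMSO at 100 μg mL−1. Plates were incubated at 37 °C for 24–48 h, and inhibition zones around each well were measured in mm. Ciprofloxacin was the reference standard.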

A further data set relates to S. aureus (ATCC 23235). The data set can be described thus: Antibacterial zone of inhibition. Type of data set: cell-based. As to conditions: Staphylococcus aureus, ATCC23235, read-out: Zone of inhibition in mm, S. aureus (ATCC 23235). Put shortly:
as §1

In data set [2] the test system is M. tuberculosis H37Rv strain (ATCC 27294). The data set can be described thus: Antitubercular activity, microplate Alamar Blue assay. Type of data set: cell-based. The conditions noted are these: Mycobacterium tuberculosis, ATCC27294|H37RV, read-out: MIC μM. Background: Resazurin is reduced to fluorescent resorufin, in cell work by metabolically active cells.
The test system of data set [3] is P. aeruginosa (ATCC 27853). The data set can be described thus: Antibacterial zone of inhibition. It counts as cell-based. As to conditions: Pseudomonas aeruginosa, ATCC27853, read-out: Zone of inhibition in mm, P. aeruginosa (ATCC 27853). Put shortly:
as §1

In the next data set the test system is B. subtilis (ATCC 6051). The data set can be described thus: Antibacterial zone of inhibition. As to conditions: 100 μg mL^−1; for zone of inhibition at 100 µg/mL: Bacillus subtilis, ATCC6051, read-out: Zone of inhibition in mm, B. subtilis (ATCC 6051), Gram positive. Type of data set: cell-based, Bacillus subtilis. Put shortly:
as §1

Data set [4] has as its system dormant M. tuberculosis H37Ra. As to conditions: cited from earlier work.
A further data set has as its system M.tb H37Rv. As to conditions: H37Rv strain; cited from earlier work.

What is called MIC is the smallest concentration in the dilution series that meets the test's criterion for growth inhibition. Consider `Cc1csc(C(C)(O)c2nnc(Nc3cccc(Br)n3)s2)n1` (centres unmarked) [1-(5-((6-bromopyridin-2-yl)amino)-1,3,4-thiadiazol-2-yl)-1-(4-methylthiazol-2-yl)ethanol], for which the MIC in data set [1] (thiazole-thiadiazole hybrids) is 1 µM.
For `O=[N+]([O-])c1ccc(-c2csc(N/N=C/C=C(\Cl)c3ccc(Cl)cc3)n2)cc1` [2-((E)-2-((Z)-3-chloro-3-(4-chlorophenyl)allylidene)hydrazinyl)-4-(4-nitrophenyl)thiazole], the MIC in [1] ((E)-2-(2-allylidenehydrazinyl)thiazole derivatives) is 6.5 µg/mL.
What is called zone of inhibition is the size of the clear area around the sample on an inoculated plate. As for `CCOC(=O)c1sc(N/N=C/c2c(-c3ccc(OC)cc3)nc3ncccn23)nc1C` [Compound K2, Ethyl(E)-2-(2-((2-(4-methoxyphenyl)imidazo[1,2-a]pyrimidin-3-yl)methylene)hydrazineyl)-4-methylthiazole-5-carboxylate], the zone of inhibition at 100 µg/mL with E. coli (ATCC 25922) is 18 mm; in the data set with S. aureus (ATCC 23235), 15 mm; in data set [3], 18 mm; in the data set on B. subtilis (ATCC 6051) it was 15 to 20 mm. In addition, in data set [2], the minimal inhibitory concentration (MIC) amounted to 3.66 µM (≈ 1.6 µg/mL). In addition, the “Cytotoxicity in VERO cells” value with VERO cell lines is reported as “non-toxic profiles”. For the same compound, the “Zone of inhibition in mm, B. subtilis (ATCC 6051)” value in the data set with B. subtilis (ATCC 6051) (Gram positive) stood at 15 mm.
Take `CCOC(=O)c1sc(N/N=C/c2c(-c3ccc(F)cc3)nc3ncccn23)nc1C` [Compound K3, Ethyl(E)-2-(2-((2-(4-fluorophenyl)imidazo[1,2-a]pyrimidin-3-yl)methylene)hydrazineyl)-4-methylthiazole-5-carboxylate]: the zone of inhibition at 100 µg/mL was found to be 20 mm in the data set with E. coli (ATCC 25922), 17 mm in the data set on S. aureus (ATCC 23235), 11 mm in data set [3] and 13 mm in the data set with B. subtilis (ATCC 6051). Moreover, in [2], the MIC stood at 3.77 µM (≈ 1.6 µg/mL). The “Cytotoxicity in VERO cells” value in the data set on VERO cell lines is listed as “non-toxic profiles”.
Turning to `CCOC(=O)c1nc(-c2ccc(C#N)cc2)sc1C1CCCCC1` [ethyl 2-(4-cyanophenyl)-5-cyclohexylthiazole-4-carboxylate], the “inhibition against dormant M. tuberculosis H37Ra” value in data set [4] is 91%. For the same compound, in the data set on M.tb H37Rv, the MIC was 2.1 µg/mL (≈ 6.17 µM).
